Experimental data taken from paper PMC3353655 (Journal of the American Chemical Society, 2012).

Columns and labels:
[1] = target: T1, Sortase B (SrtB) (Staphylococcus aureus, UniProt Q2FZE3); experiment: Fluorescence polarization binding of fluorescein-labeled lantipeptides to SrtB
T1 sequence (Q2FZE3 31-244 limits assumed): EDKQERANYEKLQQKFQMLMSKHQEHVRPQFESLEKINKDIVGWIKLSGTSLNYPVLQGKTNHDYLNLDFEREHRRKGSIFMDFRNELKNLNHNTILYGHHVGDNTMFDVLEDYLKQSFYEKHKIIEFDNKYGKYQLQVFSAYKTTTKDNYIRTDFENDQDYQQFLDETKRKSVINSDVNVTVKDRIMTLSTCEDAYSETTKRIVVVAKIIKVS
Outline: (§1)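 Binding constants were measured by fluorescence polarization. Test compounds were synthetic lantipeptides labeled with 5-carboxyfluorescein, with a C-terminal polyethylene glycol tail added for solubility. Sortase B was run in the same format as Sortase A. Each data point is the average of at least three independent measurements.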

[2] = test system: SrtA; experiment: Inhibition of SrtA catalyzed cleavage of a peptide substrate; format: biochemical, Staphylococcus aureus; details: peptide at a concentration of up to 1 mM; data not shown
Outline: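 SrtA cleaved a peptide substrate; this reaction has a Km of 80 μM. The test compound was tested at concentrations up to 1 mM.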

[3] = target: T2, Sortase A (SrtA) (Staphylococcus aureus, UniProt Q2FV99); experiment: Fluorescence polarization binding of fluorescein-labeled lantipeptides to SrtA; details: SrtA binding compared with 2(2S,6R)
T2 sequence (Q2FV99 60-206 limits assumed): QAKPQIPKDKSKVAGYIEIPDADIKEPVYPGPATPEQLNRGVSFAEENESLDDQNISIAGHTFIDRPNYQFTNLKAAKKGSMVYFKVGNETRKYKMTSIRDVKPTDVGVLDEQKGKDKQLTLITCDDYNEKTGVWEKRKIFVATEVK
Outline: as §1

Row | SMILES | affinity to SrtB (in words) ([1]; fluorescein-labeled peptide) | Kd ([1]; read-out: Kd [μM], SrtB, SrtA was replaced by Sortase B (SrtB), 50 mM Tris HCl, 50 mM NaCl, 5 mM CaCl2, 1.2 mM TCEP, average of at least three independent measurements) [µM] | inhibition of SrtA catalyzed cleavage of a peptide substrate [2] | fold weaker binder than 2(2S,6R) [3] [fold]
1 | CC[C@H](C)[C@H](NC(=O)[C@H](CCCNC(=N)N)NC(=O)CNC(=O)[C@H](Cc1c[nH]c2ccccc12)NC(=O)[C@@H]1CSC[C@@H](NC(=O)[C@H](Cc2ccc(O)cc2)NC(=O)[C@H](Cc2c[nH]c3ccccc23)NC(=O)[C@H](CC(C)C)NC(=O)CNC(=O)[C@H](CCCNC(=N)N)NC(=O)c2ccc3c(c2)C(=O)OC32c3ccc(O)cc3Oc3cc(O)ccc32)C(=O)N[C@@H](CC(C)C)C(=O)N[C@@H](CO)C(=O)N1)C(=O)NCC(=O)N[C@@H](CCCNC(=N)N)C(=O)N[C@@H](CCCNC(=N)N)C(=O)NCCCOCCOCCOCCCNC(=O)CCC(=O)NCCCOCCOCCOCCCNC(=O)CCC(=O)NCCCOCCOCCOCCCNC(=O)CCC(=O)N[C@@H](C)C(=O)O [2(2S,6R)] | no detectable affinity | > 300 | unable to inhibit | –
2 | CC[C@H](C)[C@H](NC(=O)[C@H](CCCNC(=N)N)NC(=O)CNC(=O)[C@H](Cc1c[nH]c2ccccc12)NC(=O)[C@@H]1CSC[C@@H](NC(=O)[C@H](Cc2ccc(O)cc2)NC(=O)[C@H](Cc2c[nH]c3ccccc23)NC(=O)[C@H](CC(C)C)NC(=O)CNC(=O)[C@H](CCCNC(=N)N)NC(=O)c2ccc3c(c2)C(=O)OC32c3ccc(O)cc3Oc3cc(O)ccc32)C(=O)N[C@@H](CC(C)C)C(=O)N[C@@H]([C@@H](C)O)C(=O)N1)C(=O)NCC(=O)N[C@@H](CCCNC(=N)N)C(=O)N[C@@H](CCCNC(=N)N)C(=O)NCCCOCCOCCOCCCNC(=O)CCC(=O)NCCCOCCOCCOCCCNC(=O)CCC(=O)NCCCOCCOCCOCCCNC(=O)CCC(=O)N[C@@H](C)C(=O)O [6(2S,6R)] | – | – | – | 10
